According to ChEMBL document CHEMBL3593224, “Design, synthesis and biological evaluation of a novel series of peripheral-selective noradrenaline reuptake inhibitor” (Bioorg Med Chem, 2015):
The source made the active and inactive calls. The calls are words filed in the database; no cut-off is given here.

What was measured:
Homo sapiens [1] = species on record: Homo sapiens; assay: Selectivity index, ratio of IC50 for human SERT to IC50 for human NET
How it was run: (§1)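 Ratio of IC50s from two [3H]-uptake assays in CHO cells (SERT or human NET expressing), seeded overnight in HEPES-buffered saline with glucose and 0.5% BSA. Radioligand added from 200 nM dilutions. SERT: [3H]-5-hydroxytryptamine, 20 min. NET: [3H]-norepinephrine, 45 min. Washed, scintillation counted; IC50 with 95% CI, n=2.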

[2] = biological target: Sodium-dependent dopamine transporter (Homo sapiens, UniProt Q01959); assay: Inhibition of human DAT expressed in CHOK1 cells incubated for 60 mins by [3H]-dopamine uptake assay; type: cell-based, CHO-K1
How it was run: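 CHO cells stably expressing human DAT, grown in Ham/F12 with 10% FBS, seeded 3 × 10^5 cells/mL and cultured overnight. Compound added in buffer (NaCl, KCl, KH2PO4, MgSO4, 10 mM HEPES, CaCl2, glucose, 0.5% BSA), then [3H]-dopamine (200 nM stock, with 10 µM cold dopamine stock); 60 min uptake, PBS wash, scintillation count. 100 µM nomifensine as 100% inhibition; IC50 with 95% CI, n=2.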

Homo sapiens [3] = species on record: Homo sapiens; assay: Selectivity index, ratio of IC50 for human DAT to IC50 for human NET
How it was run: as §1, with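 “stably expressing human DAT” for “(SERT”, “NET,” for “human NET expressing),”, “DAT: [3H]-dopamine plus cold dopamine (10 µM dilution), 60” for “SERT: [3H]-5-hydroxytryptamine, 20”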

[4] = biological target: Sodium-dependent noradrenaline transporter (Homo sapiens, UniProt P23975); assay: Inhibition of human NET expressed in CHOK1 cells incubated for 45 mins by [3H]-norepinephrine uptake assay; type: cell-based, CHO-K1
How it was run: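 Human NET stably expressed in CHO cells (Ham/F12, 10% FBS), seeded 3 × 10^5 cells/mL, overnight culture. In HEPES-buffered salt/glucose buffer with 0.5% BSA, compound then [3H]-norepinephrine (diluted to 200 nM before addition) added; uptake 45 min, two PBS washes, scintillation counting. 10 µM desipramine taken as 100% inhibition; IC50 and 95% confidence interval from n=2.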

[5] = biological target: Sodium-dependent serotonin transporter (Homo sapiens, UniProt P31645); assay: Inhibition of human SERT expressed in CHOK1 cells incubated for 20 mins by [3H]-5-hydroxytryptamine uptake assay; type: cell-based, CHO-K1
How it was run: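 CHO cells stably expressing human SERT, cultured in Ham/F12 plus 10% FBS, plated 3 × 10^5 cells/mL overnight. Buffer: 126 mM NaCl, 10 mM HEPES, glucose, 0.5% BSA; compound added at 10× then diluted, followed by [3H]-5-HT (200 nM stock). After 20 min, buffer removed, cells washed twice with PBS, radioactivity counted; IC50 and 95% CI from two experiments.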

CYP2D6 = CYP2D6 (Homo sapiens, UniProt P10635); assay: Inhibition of CYP2D6 (unknown origin) at 10 uM; type: ADME
Rattus norvegicus [6] = assay: Increase in urethral resistance in rat assessed as increase in leak point pressure at 1 to 10 mg/kg, sc measured 30 mins post dose by Evans blue dye based assay; type: functional, organism-based; settings: Urethra
Rattus norvegicus [7] = assay: In-vivo occupancy at NET in Sprague-Dawley rat brain cortex at 3 mg/kg, iv by [3H]-nisoxetine […] assay; type: functional
How it was run: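 Female Sprague-Dawley rats under urethane anaesthesia (i.p.) got compound i.v. The left cortex was removed 20 min later and homogenised in Tris-Cl pH 7.5/NaCl/KCl buffer. Membranes at 4 mg/mL protein were incubated 1 h at room temperature with [3H]-nisoxetine (25 nmol/L solution), with desipramine for nonspecific binding. Filtered on GF/B; occupancy taken against vehicle specific binding (100%).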

hERG (KCNH2) = hERG (KCNH2) (Homo sapiens, UniProt Q12809); assay: Inhibition of human ERG at 10 uM
Rattus norvegicus [8] = assay: Increase in urethral resistance in rat assessed as increase in leak point pressure at 0.3 to 3 mg/kg, iv measured 30 mins post dose by Evans blue dye based assay; type: functional, organism-based; settings: Urethra

Sequence of Sodium-dependent serotonin transporter (P31645 whole entry): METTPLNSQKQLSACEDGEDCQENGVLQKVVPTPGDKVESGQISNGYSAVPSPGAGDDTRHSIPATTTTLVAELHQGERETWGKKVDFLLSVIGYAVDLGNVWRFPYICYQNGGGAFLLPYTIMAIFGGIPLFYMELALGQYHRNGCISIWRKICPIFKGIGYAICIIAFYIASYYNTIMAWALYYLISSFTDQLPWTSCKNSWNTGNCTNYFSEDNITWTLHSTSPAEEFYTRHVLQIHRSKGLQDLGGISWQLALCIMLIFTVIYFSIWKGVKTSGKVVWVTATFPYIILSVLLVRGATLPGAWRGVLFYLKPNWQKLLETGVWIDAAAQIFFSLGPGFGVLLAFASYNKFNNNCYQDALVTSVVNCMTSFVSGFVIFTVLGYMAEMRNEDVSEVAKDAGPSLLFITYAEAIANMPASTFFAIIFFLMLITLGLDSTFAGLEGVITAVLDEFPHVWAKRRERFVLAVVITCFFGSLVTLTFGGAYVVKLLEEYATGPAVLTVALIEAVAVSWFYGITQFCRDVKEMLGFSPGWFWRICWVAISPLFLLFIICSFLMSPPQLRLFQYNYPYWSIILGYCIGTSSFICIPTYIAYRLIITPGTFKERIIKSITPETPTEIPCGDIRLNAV
Sequence of Sodium-dependent noradrenaline transporter (P23975 whole entry): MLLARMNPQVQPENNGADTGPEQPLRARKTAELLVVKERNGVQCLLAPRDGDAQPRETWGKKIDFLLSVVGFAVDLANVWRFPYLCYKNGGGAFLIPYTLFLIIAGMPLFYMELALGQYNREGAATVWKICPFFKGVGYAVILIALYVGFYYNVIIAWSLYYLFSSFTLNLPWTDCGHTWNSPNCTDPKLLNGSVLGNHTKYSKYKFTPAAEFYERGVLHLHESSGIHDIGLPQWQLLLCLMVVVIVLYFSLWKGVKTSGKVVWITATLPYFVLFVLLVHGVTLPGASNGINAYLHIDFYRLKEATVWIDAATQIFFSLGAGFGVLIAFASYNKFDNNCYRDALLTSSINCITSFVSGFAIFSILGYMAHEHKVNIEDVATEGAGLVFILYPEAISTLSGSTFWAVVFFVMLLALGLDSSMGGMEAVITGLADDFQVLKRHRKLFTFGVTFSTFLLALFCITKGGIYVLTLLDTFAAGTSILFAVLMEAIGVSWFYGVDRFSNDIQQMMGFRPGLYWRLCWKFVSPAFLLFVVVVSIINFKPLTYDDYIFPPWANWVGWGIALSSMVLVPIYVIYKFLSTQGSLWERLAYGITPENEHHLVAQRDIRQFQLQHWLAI
Sequence of Sodium-dependent dopamine transporter (Q01959 whole entry): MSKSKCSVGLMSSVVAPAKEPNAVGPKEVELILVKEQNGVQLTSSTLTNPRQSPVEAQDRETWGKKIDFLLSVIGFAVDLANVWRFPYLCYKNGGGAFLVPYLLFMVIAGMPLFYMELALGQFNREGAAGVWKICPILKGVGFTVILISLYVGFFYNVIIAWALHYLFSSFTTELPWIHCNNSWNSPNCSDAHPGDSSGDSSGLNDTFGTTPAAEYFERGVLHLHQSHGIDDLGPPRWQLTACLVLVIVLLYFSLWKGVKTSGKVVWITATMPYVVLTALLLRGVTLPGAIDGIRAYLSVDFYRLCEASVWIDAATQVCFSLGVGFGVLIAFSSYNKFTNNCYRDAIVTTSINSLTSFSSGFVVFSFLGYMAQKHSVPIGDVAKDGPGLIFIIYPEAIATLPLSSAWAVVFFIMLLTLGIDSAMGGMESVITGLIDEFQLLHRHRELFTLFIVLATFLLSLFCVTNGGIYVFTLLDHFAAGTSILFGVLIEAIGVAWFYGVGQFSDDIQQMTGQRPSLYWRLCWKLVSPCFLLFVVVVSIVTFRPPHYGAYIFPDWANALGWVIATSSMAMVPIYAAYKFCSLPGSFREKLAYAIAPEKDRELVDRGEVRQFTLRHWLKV
Sequence of CYP2D6 (P10635 whole entry): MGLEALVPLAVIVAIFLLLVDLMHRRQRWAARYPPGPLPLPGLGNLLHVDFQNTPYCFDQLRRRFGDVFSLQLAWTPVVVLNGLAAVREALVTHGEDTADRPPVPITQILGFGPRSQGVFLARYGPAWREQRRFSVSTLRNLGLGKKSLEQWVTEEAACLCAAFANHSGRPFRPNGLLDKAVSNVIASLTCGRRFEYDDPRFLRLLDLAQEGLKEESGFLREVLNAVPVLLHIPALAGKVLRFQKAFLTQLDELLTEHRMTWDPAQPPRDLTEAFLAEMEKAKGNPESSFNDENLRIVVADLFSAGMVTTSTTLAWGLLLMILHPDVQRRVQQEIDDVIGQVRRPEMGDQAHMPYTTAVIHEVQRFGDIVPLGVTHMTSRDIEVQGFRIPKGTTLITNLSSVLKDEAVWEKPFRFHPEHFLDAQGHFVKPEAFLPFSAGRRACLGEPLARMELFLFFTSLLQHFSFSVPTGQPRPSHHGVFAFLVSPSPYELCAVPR
Sequence of hERG (KCNH2) (Q12809 whole entry): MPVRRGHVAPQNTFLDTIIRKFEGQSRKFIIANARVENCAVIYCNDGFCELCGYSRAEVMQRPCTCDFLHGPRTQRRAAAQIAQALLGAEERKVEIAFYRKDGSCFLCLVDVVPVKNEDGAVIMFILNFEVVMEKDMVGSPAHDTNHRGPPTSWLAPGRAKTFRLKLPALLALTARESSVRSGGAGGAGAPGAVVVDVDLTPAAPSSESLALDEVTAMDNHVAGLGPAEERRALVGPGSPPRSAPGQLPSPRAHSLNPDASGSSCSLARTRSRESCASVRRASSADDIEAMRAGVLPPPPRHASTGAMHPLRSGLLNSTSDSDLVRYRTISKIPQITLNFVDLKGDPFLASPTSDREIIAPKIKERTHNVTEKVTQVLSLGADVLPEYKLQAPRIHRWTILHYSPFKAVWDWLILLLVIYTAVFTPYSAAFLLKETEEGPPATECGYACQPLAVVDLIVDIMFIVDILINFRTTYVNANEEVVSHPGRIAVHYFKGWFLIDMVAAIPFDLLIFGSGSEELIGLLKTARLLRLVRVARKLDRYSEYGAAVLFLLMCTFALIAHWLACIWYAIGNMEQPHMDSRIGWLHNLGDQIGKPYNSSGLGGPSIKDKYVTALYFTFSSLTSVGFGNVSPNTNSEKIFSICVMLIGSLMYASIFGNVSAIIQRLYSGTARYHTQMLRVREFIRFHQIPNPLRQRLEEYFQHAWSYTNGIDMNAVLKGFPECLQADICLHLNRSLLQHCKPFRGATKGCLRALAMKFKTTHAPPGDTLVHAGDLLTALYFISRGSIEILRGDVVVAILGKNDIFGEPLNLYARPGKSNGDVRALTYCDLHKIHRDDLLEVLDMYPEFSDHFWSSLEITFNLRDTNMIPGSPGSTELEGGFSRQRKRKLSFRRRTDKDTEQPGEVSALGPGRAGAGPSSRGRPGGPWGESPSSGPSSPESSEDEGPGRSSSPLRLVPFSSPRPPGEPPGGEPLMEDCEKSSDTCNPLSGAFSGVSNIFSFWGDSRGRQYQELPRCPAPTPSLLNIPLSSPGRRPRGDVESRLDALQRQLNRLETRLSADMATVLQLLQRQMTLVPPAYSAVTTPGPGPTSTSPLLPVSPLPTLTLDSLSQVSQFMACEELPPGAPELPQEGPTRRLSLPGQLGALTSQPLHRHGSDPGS

SMILES | Ratio IC50 (Homo sapiens [1]) | IC50 [2] [nM] | Ratio IC50 (Homo sapiens [3]) | IC50 [4] [nM] | IC50 [5] [nM] | inhibition at 10 µM (CYP2D6) [%] | Activity (Rattus norvegicus [6]) | Occ (Rattus norvegicus [7]) [%] | inhibition at 10 µM (hERG (KCNH2)) [%] | Activity (Rattus norvegicus [8])
CC(=O)NC[C@@H]1CNCCO[C@H]1c1ccc(Cl)c(C)c1 | 150 | > 1000 | > 300 | 3.3 | 480 | – | – | – | – | –
CC(=O)NCC[C@@H]1CNCCO[C@H]1c1ccc(Cl)c(Cl)c1 | 35 | > 1000 | > 170 | 5.8 | 200 | – | – | – | – | –
OC[C@@]1(c2ccc(Cl)c(Cl)c2)CCNCCO1 | 35 | > 10000 | > 1800 | 5.6 | 200 | 23 | – | – | – | –
CCOc1ccccc1O[C@@H](c1ccccc1)[C@@H]1CNCCO1 | – | – | – | – | – | – | Active | – | – | –
OC[C@H]1CNCCO[C@H]1c1ccc(Cl)c(Cl)c1 | 20 | > 1000 | > 170 | 6 | 120 | 47 | – | – | – | –
OC[C@]1(c2ccc(Cl)c(Cl)c2)CCNCCO1 | 0.47 | > 10000 | > 14 | 700 | 330 | 21 | – | – | – | –
CC(=O)NC[C@@H]1CNCCO[C@H]1c1ccc(Cl)c(F)c1.Cl | > 440 | > 1000 | > 440 | 2.3 | > 1000 | – | – | -2.8 | – | –
OC[C@H]1CNCCO[C@@H]1c1ccc(Cl)c(Cl)c1 | 6.1 | 1400 | 230 | 5.8 | 36 | 45 | – | – | – | –
OCC1(c2ccc(Cl)c(Cl)c2)CCNCCO1 (racemic) | 12 | > 10000 | > 590 | 17 | 200 | 19 | – | – | – | –
Cl.OC[C@@H]1CNCCO[C@H]1c1ccc(Cl)c(Cl)c1 | 50 | 3100 | 1800 | 2 | 97 | 34 | – | 68 | – | –
CNC(=O)[C@@H]1CNCCO[C@H]1c1ccc(Cl)c(Cl)c1 | > 83 | > 1000 | > 83 | 12 | > 1000 | – | – | – | – | –
OC[C@@H]1CNCCO[C@@H]1c1ccc(Cl)c(Cl)c1 | 1.3 | > 1000 | > 120 | 8.5 | 11 | 58 | – | – | – | –
CC(=O)NC[C@@H]1CNCCO[C@H]1c1ccc(Cl)c(Cl)c1.O=C(O)/C=C/C(=O)O | 450 | 1500 | 4400 | 0.33 | 150 | – | – | -14 | 15 | Dose-dependent effect
OCC1(c2ccc(Cl)c(Cl)c2)CCCNCC1 (racemic) | 17 | > 1000 | > 480 | 2.1 | 35 | 44 | – | – | – | –
CC(=O)NC[C@@H]1CNCCO[C@H]1c1ccc(C)c(Cl)c1 | 200 | > 1000 | > 300 | 3.4 | 680 | – | – | – | – | –
CN(C)C(=O)[C@@H]1CNCCO[C@H]1c1ccc(Cl)c(Cl)c1.Cl | 460 | 70 | 91 | 0.77 | 350 | – | – | 68 | – | –
NC(=O)[C@@H]1CNCCO[C@H]1c1ccc(Cl)c(Cl)c1 | 15 | > 10000 | > 190 | 52 | 780 | – | – | – | – | –
CC(=O)NC[C@@H]1CNCCO[C@H]1c1ccc(F)c(Cl)c1.O=C(O)/C=C/C(=O)O | > 76 | > 1000 | > 76 | 13 | > 1000 | – | – | 1.7 | – | –
